According to ChEMBL document CHEMBL4229344 (Eur J Med Chem, 2018):
Activity calls are given as the source filed them. No cut-off for these calls is given here.

Assays:
[1] = target: Myosin-IIIb (Homo sapiens) (UniProt Q8WXR4); assay: Binding affinity to wild-type human partial length MYO3B (M1 to D357 residues) expressed in bacterial expression system assessed as residual binding level at 1 uM by Kinomescan method relative to control
[2] = target: Membrane-associated tyrosine- and threonine-specific cdc2-inhibitory kinase (Homo sapiens) (UniProt Q99640); assay: Binding affinity to wild-type human partial length PKMYT1 (A88 to G366 residues) expressed in bacterial expression system assessed as residual binding level at 1 uM by Kinomescan method relative to control
Chain of Membrane-associated tyrosine- and threonine-specific cdc2-inhibitory kinase (Homo sapiens) (Q99640 whole entry, the tested form may be a part): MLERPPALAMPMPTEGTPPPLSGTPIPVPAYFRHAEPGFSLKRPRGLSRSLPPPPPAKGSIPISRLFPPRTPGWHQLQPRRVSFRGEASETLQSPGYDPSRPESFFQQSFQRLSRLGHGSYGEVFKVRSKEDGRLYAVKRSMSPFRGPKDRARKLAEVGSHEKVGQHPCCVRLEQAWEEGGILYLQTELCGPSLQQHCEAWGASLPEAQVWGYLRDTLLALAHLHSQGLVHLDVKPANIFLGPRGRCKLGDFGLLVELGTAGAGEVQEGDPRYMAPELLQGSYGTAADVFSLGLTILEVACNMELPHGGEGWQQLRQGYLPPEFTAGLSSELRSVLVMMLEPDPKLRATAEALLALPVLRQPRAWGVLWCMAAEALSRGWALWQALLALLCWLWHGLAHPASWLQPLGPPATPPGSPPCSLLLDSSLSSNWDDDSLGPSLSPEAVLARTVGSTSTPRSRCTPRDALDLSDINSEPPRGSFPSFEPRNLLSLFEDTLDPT
How it was run: (§1)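 KINOMEscan competition binding against a panel of 468 purified kinases/mutants, compound tested at 1 μM; readout is relative binding activity versus control.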

[3] = tested on: Tyrosine-protein kinase ABL1 (Homo sapiens), P00519 [T315I]; assay: Binding affinity to human phosphorylated ABL1 T315I mutant (S229 to K512 residues) expressed in mammalian expression system assessed as residual binding level at 1 uM by Kinomescan method relative to control
How it was run: (§2)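 Single-concentration (1 μM) competition-binding screen run by KINOMEscan against a panel of 468 purified kinases and mutants. The read-out is the relative binding activity of the test compound to each kinase.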

[4] = target: Discoidin domain-containing receptor 2 (Homo sapiens) (UniProt Q16832); assay: Binding affinity to wild-type human partial length DDR2 (V555 to E855 residues) expressed in mammalian expression system assessed as residual binding level at 1 uM by Kinomescan method relative to control
Chain of Discoidin domain-containing receptor 2 (Homo sapiens) (Q16832 whole entry, the tested form may be a part): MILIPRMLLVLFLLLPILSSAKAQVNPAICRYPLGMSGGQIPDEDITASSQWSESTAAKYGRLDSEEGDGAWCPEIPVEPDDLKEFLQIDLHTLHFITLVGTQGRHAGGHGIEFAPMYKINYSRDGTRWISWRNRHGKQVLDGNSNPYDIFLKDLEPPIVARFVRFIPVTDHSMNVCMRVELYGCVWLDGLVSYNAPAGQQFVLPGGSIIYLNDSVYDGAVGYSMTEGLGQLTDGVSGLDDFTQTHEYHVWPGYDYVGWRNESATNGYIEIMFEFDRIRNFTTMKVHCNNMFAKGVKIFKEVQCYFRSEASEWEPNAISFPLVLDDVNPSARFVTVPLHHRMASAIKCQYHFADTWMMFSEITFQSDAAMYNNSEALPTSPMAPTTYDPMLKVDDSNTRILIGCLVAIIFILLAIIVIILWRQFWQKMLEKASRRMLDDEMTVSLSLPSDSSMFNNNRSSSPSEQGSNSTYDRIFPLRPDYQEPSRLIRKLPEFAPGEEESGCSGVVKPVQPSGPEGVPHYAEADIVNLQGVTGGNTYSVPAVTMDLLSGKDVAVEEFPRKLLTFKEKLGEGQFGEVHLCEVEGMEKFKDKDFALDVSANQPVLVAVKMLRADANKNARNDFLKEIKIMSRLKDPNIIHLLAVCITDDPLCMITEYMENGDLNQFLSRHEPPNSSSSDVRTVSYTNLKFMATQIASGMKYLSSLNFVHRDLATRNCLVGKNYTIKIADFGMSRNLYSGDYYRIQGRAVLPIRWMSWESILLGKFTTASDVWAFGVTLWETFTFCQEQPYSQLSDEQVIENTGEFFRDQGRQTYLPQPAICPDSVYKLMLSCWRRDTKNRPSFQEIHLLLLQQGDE
How it was run: (§3)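 Kinome-wide competition binding screen against a panel of 468 purified kinases/mutants, with the test compound at a single concentration of 1 μM. Read-out is the relative binding activity of each kinase in the presence of compound.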

[5] = target: Receptor-interacting serine/threonine-protein kinase 2 (Homo sapiens) (UniProt O43353); assay: Binding affinity to wild-type human partial length RIPK2 (M1 to K310 residues) expressed in bacterial expression system assessed as residual binding level at 1 uM by Kinomescan method relative to control
Chain of Receptor-interacting serine/threonine-protein kinase 2 (Homo sapiens) (O43353 whole entry, the tested form may be a part): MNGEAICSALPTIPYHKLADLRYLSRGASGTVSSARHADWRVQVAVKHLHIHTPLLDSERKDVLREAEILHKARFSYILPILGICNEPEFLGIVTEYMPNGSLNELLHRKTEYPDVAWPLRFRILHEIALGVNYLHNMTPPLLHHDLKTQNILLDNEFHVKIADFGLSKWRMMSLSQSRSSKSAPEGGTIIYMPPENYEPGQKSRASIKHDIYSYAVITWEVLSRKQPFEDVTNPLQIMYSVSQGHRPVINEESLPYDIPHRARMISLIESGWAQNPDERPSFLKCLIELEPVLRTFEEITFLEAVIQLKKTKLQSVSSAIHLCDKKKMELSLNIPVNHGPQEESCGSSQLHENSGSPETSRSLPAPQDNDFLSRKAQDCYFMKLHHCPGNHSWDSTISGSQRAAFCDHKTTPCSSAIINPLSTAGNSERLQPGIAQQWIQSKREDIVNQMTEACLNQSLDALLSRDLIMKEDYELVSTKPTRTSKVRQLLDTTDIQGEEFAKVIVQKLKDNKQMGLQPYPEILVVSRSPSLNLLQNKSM

[6] = tested on: Tyrosine-protein kinase ABL1 (Homo sapiens), P00519 [F317I]; assay: Binding affinity to human non-phosphorylated ABL1 F317I mutant (S229 to K512 residues) expressed in mammalian expression system assessed as residual binding level at 1 uM by Kinomescan method relative to control
How it was run: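 Kinome-wide single-concentration binding screen (KINOMEscan) at 1 μM against a panel of 468 purified kinases and mutants. Read-out is relative binding of each kinase compared with control. Selectivity across the panel was summarised as an S(10) score.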

[7] = target: Inhibitor of nuclear factor kappa-B kinase subunit alpha (Homo sapiens) (UniProt O15111); assay: Binding affinity to wild-type human full length IKK-alpha (M1 to E745 residues) expressed in mammalian expression system assessed as residual binding level at 1 uM by Kinomescan method relative to control; how it was run: as §2
Chain of Inhibitor of nuclear factor kappa-B kinase subunit alpha (Homo sapiens) (O15111 whole entry, the tested form may be a part): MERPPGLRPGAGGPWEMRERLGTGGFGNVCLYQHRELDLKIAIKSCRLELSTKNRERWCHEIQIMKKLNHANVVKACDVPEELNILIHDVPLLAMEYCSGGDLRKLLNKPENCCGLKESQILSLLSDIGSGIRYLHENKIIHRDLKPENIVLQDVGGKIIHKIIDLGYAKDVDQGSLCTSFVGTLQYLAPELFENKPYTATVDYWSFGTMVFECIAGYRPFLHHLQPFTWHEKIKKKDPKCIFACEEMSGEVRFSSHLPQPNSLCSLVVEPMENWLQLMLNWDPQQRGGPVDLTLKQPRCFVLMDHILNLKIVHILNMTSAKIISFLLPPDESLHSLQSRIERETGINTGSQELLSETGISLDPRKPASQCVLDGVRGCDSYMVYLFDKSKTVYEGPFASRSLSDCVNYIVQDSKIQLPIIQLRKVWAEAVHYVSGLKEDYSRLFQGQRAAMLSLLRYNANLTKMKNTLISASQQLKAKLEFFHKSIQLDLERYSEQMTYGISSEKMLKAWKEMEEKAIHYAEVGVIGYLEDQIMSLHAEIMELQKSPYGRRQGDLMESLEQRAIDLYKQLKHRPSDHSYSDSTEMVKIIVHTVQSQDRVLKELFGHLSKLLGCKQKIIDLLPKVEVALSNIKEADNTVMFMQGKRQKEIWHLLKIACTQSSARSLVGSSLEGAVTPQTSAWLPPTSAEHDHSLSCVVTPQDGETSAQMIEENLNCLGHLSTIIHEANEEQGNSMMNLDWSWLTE

[8] = target: Calcium/calmodulin-dependent protein kinase kinase 1 (Homo sapiens) (UniProt Q8N5S9); assay: Binding affinity to wild-type human partial length CAMKK1 (R65 to E414 residues) expressed in bacterial expression system assessed as residual binding level at 1 uM by Kinomescan method relative to control; how it was run: as §3
[9] = target: Tyrosine-protein kinase CSK (Homo sapiens) (UniProt P41240); assay: Binding affinity to wild-type human full length CSK (M1 to L450 residues) expressed in bacterial expression system assessed as residual binding level at 1 uM by Kinomescan method relative to control
Chain of Tyrosine-protein kinase CSK (Homo sapiens) (P41240 2-450 limits assumed): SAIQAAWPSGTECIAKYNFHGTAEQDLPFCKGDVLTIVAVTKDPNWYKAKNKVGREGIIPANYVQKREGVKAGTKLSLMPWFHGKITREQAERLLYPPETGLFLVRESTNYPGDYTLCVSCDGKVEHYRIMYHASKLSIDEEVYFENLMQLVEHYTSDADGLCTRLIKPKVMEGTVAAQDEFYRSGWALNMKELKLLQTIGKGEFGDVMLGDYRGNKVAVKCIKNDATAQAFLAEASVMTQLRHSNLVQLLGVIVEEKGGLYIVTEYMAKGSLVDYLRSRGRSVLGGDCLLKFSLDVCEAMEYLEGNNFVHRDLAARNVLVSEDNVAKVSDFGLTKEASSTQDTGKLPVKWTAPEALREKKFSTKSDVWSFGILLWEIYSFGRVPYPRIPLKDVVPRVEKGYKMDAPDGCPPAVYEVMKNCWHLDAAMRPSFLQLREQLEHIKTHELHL
How it was run: (§4)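 KINOMEscan competition binding against 468 purified kinases/mutants, test compound at 1 µM; residual binding relative to control.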

[10] = Oral bioavailability in Sprague-Dawley rat at 10 mg/kg; type: ADME, organism-based; conditions: in vivo
How it was run: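 Male Sprague-Dawley rats, 6–8 weeks old and fasted overnight, dosed IV at 1 mg/kg or PO at 10 mg/kg. Formulation was 5% DMSO/40% PEG400/55% saline (1 mg/mL). Jugular blood collected on heparin from 1 min to 8 h (IV) or 5 min to 24 h (PO). Plasma separated by centrifugation at 2–8 °C and stored at −80 °C.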

[11] = target: Serine/threonine-protein kinase 38-like (Homo sapiens) (UniProt Q9Y2H1); assay: Binding affinity to wild-type human partial length NDR2 (N34 to E447 residues) expressed in bacterial expression system assessed as residual binding level at 1 uM by Kinomescan method relative to control; how it was run: as §3
[12] = target: Epithelial discoidin domain-containing receptor 1 (Homo sapiens, UniProt Q08345); assay: Inhibition of DDR1 (unknown origin) using poly(4:1 Glu,Tyr) peptide as substrate preincubated for 1 hr followed by addition of ATP and measured after 30 mins by ADP-Glo bioluminescence assay
[13] = target: TRAF2 and NCK-interacting protein kinase (Homo sapiens) (UniProt Q9UKE5); assay: Binding affinity to wild-type human partial length TNIK (D4 to K311 residues) expressed in bacterial expression system assessed as residual binding level at 1 uM by Kinomescan method relative to control; how it was run: as §1
[14] = target: Cyclin-dependent kinase 2 homolog (Plasmodium falciparum (isolate 3D7)) (UniProt P61075); assay: Binding affinity to wild-type Plasmodium falciparum 3D7 full length PK5 (M1 to N288 residues) expressed in mammalian expression system assessed as residual binding level at 1 uM by Kinomescan method relative to control; how it was run: as §2
Chain of Cyclin-dependent kinase 2 homolog (Plasmodium falciparum (isolate 3D7)) (P61075 whole entry, the tested form may be a part): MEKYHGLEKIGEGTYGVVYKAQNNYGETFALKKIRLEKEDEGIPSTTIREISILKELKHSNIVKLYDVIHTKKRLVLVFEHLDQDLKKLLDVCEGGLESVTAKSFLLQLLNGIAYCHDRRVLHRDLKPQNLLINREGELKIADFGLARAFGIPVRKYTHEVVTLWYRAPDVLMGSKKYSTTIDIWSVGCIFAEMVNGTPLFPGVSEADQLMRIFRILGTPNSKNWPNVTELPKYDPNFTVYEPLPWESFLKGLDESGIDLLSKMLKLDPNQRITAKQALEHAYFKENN

[15] = target: Mitogen-activated protein kinase kinase kinase 2 (Homo sapiens) (UniProt Q9Y2U5); assay: Binding affinity to wild-type human partial length MAP3K2 (S315 to H619 residues) expressed in mammalian expression system assessed as residual binding level at 1 uM by Kinomescan method relative to control
[16] = target: Mitogen-activated protein kinase kinase kinase 4 (Homo sapiens) (UniProt Q9Y6R4); assay: Binding affinity to wild-type human partial length MAP3K4 (G1319 to E1608 residues) expressed in bacterial expression system assessed as residual binding level at 1 uM by Kinomescan method relative to control
Chain of Mitogen-activated protein kinase kinase kinase 4 (Homo sapiens) (Q9Y6R4 whole entry, the tested form may be a part): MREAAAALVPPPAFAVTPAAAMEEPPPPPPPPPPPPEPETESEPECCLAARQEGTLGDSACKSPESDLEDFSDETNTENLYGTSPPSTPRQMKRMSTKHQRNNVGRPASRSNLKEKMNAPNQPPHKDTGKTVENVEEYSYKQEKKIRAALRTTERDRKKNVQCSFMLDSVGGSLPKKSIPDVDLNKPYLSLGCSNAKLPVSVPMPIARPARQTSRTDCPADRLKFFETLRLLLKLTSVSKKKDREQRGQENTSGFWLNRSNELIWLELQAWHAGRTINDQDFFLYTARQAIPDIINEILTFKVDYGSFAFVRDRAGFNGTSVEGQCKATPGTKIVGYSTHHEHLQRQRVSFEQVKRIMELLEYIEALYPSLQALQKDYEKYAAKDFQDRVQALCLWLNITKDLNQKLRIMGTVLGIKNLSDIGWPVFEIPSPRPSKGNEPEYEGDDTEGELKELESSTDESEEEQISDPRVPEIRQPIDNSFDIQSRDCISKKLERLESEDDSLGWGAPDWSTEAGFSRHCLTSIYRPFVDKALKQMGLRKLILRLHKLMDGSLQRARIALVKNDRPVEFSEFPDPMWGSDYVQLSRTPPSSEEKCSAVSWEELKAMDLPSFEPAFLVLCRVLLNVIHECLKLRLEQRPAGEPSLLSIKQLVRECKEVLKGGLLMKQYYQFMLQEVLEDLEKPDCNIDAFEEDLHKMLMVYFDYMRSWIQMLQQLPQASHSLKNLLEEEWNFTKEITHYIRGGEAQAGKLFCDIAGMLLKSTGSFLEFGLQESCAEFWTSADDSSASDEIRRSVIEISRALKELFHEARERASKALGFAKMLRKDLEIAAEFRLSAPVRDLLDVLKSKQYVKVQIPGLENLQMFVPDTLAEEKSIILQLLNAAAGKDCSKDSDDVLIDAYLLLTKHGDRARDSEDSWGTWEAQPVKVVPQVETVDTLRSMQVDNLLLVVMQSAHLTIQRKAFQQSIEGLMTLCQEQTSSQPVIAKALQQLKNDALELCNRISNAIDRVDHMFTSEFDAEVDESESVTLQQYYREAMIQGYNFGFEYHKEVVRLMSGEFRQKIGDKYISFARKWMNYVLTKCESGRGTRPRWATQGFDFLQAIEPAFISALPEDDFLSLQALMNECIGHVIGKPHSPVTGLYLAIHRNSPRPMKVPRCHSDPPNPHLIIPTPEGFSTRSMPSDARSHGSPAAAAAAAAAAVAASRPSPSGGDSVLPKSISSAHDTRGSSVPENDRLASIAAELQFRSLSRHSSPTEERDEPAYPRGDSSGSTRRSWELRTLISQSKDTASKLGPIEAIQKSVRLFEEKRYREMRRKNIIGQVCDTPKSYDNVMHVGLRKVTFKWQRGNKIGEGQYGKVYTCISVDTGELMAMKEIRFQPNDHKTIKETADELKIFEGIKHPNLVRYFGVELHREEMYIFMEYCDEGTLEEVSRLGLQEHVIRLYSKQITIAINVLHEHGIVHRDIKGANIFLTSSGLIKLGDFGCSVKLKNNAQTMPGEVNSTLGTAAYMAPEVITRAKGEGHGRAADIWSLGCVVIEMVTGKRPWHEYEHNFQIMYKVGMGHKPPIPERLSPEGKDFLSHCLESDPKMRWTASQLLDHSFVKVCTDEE

EOL1 = assay: Antitumor activity against human EOL-1 cells xenografted in nu/nu mouse assessed as reduction in tumor cell proliferation at 25 to 100 mg/kg/day, ip by KI-67-staining based microscopic analysis; type: functional, organism-based
How it was run: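 Female nu/nu mice (6 weeks) given subcutaneous right-flank injection of 5 million EOL-1 cells in PBS/Matrigel 1:1. At 200–400 mm3 tumors, randomized to groups of 6 and dosed daily i.p. for 14 days at 25, 50 or 100 mg/kg/d in 0.5% methylcellulose/0.4% Tween80. Tumor volume = W²×L/2, measured daily.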

[17] = target: Cyclin-dependent kinase 15 (Homo sapiens) (UniProt Q96Q40); assay: Binding affinity to wild-type human full length PFTAIRE2 (M1 to W384 residues) expressed in bacterial expression system assessed as residual binding level at 1 uM by Kinomescan method relative to control; how it was run: as §4
[18] = target: Inhibitor of nuclear factor kappa-B kinase subunit epsilon (Homo sapiens) (UniProt Q14164); assay: Binding affinity to wild-type human full length IKK-epsilon (M1 to V716 residues) expressed in mammalian expression system assessed as residual binding level at 1 uM by Kinomescan method relative to control; how it was run: as §2
[19] = MRT (0 to t) in Sprague-Dawley rat at 10 mg/kg, po; type: ADME, organism-based; conditions: in vivo

## Cc1ccc(NC(=O)c2ccc(CN(CCN(C)C)C(=O)c3cccnc3)cc2)cc1Nc1nccc(-c2cccnc2)n1
[1]
  Activity: 97%
[2]
  Activity: 84%
[3]
  Activity: 100%
[4]
  Activity: 33%
[5]
  Activity: 93%
[6]
  Activity: 94%
[7]
  Activity: 95%
[8]
  Activity: 92%
[9]
  Activity: 92%
[10]
  bioavailability: 1.96%
[11]
  Activity: 82%
[12]
  IC50: 2460 nM
[13]
  Activity: 83%
[14]
  Activity: 100%
[15]
  Activity: 100%
[16]
  Activity: 90%
EOL1
  Activity: Active
[17]
  Activity: 87%
[18]
  Activity: 100%
[19]
  MRT last: 3.33 h
